According to ChEMBL document CHEMBL4359830, “Discovery and structure-activity relationship of novel diphenylthiazole derivatives as BTK inhibitor with potent activity against B cell lymphoma cell lines” (Eur J Med Chem, 2019):

test system: Ramos; experiment: Antiproliferative activity against human Ramos cells at 40 uM measured after 72 hrs by CCK-8 assay relative to control; assay type: functional; conditions: Homo sapiens, Ramos, 72 h
Outline: (§1)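 Ramos or Raji cells in RPMI-1640 with 10% FBS and 1% penicillin-streptomycin at 37 °C, 5% CO2. Seeded at 2000–3000 cells/well one day before compound addition. Exposure 72 h, then CCK-8 with absorbance at 450 nm. […] Single-point inhibition at 40 µM reported as mean ± standard deviation.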

Compound	inhibition at 40 µM
CN1CCN(c2ccc(Nc3nc(-c4cccc(NC(=O)c5ccc(Cl)cc5)c4)sc3C(N)=O)cc2)CC1	99%
CN1CCN(c2ccc(Nc3nc(-c4cccc(NC(=O)c5ccccc5)c4)sc3C(=O)O)cc2)CC1	26.3%
CN1CCN(c2ccc(Nc3nc(-c4cccc(NC(=O)c5ccc(C(C)(C)C)cc5)c4)sc3C(N)=O)cc2)CC1	80.1%
CCOC(=O)c1sc(-c2cccc(NC(=O)c3ccccc3F)c2)nc1Nc1ccc(N2CCN(C)CC2)cc1	96.3%
CN1CCN(c2ccc(Nc3nc(-c4cccc(NC(=O)c5cccc(F)c5)c4)sc3C(=O)O)cc2)CC1	82.7%
O=C(Nc1cccc(-c2nc(Nc3ccc(N4CCOCC4)cc3)c(C(=O)O)s2)c1)c1ccc(C(F)(F)F)cc1	77.4%
CN1CCN(c2ccc(Nc3nc(-c4cccc(NC(=O)c5ccccc5F)c4)sc3C(N)=O)cc2)CC1	95.5%
CCOC(=O)c1sc(-c2cccc(NC(=O)[C@H]3CC[C@H](C)CC3)c2)nc1Nc1ccc(N2CCN(C)CC2)cc1	19.9%
CC(C)(C)c1ccc(C(=O)Nc2cccc(-c3nc(Nc4ccc(C(=O)N5CCOCC5)cc4)c(C(N)=O)s3)c2)cc1	85.2%
CN1CCN(c2ccc(Nc3nc(-c4cccc(NC(=O)c5ccccc5F)c4)sc3C(=O)O)cc2)CC1	93.3%
NC(=O)c1sc(-c2cccc(NC(=O)c3ccc(F)cc3)c2)nc1Nc1ccc(N2CCOCC2)cc1	3.53%
CCOC(=O)c1sc(-c2cccc(NC(=O)c3cccc(F)c3)c2)nc1Nc1ccc(N2CCN(C)CC2)cc1	85.2%
CCOC(=O)c1sc(-c2cccc(NC(=O)c3ccc(C(F)(F)F)cc3)c2)nc1Nc1ccc(N2CCOCC2)cc1	21.8%
CN1CCN(c2ccc(Nc3nc(-c4cccc(NC(=O)c5ccc(F)c(Cl)c5)c4)sc3C(=O)O)cc2)CC1	98.6%
CCOC(=O)c1sc(-c2cccc(NC(=O)c3ccc(N(C)C)cc3)c2)nc1Nc1ccc(N2CCOCC2)cc1	12.3%
CN1CCN(c2ccc(Nc3nc(-c4cccc(NC(=O)c5ccccc5)c4)sc3C(N)=O)cc2)CC1	98.1%
CCOC(=O)c1sc(-c2cccc(NC(=O)c3ccc(C(C)(C)C)cc3)c2)nc1Nc1ccc(N2CCOCC2)cc1	14%
CCOC(=O)c1sc(-c2cccc(NC(=O)c3ccc(C(F)(F)F)cc3)c2)nc1Nc1ccc(C(=O)N2CCOCC2)cc1	49.9%
CN1CCN(c2ccc(Nc3nc(-c4cccc(NC(=O)c5ccc(Cl)cc5)c4)sc3C(=O)O)cc2)CC1	71.6%
CC(C)NC(=O)c1sc(-c2cccc(NC(=O)c3ccc(C(C)(C)C)cc3)c2)nc1Nc1ccc(N2CCOCC2)cc1	27.9%
CN1CCN(c2ccc(Nc3nc(-c4cccc(NC(=O)c5ccc(C(F)(F)F)cc5)c4)sc3C(N)=O)cc2)CC1	97.8%
CN(C)c1ccc(C(=O)Nc2cccc(-c3nc(Nc4ccc(N5CCOCC5)cc4)c(C(=O)O)s3)c2)cc1	74.4%
CNC(=O)c1sc(-c2cccc(NC(=O)c3ccc(C(C)(C)C)cc3)c2)nc1Nc1ccc(N2CCOCC2)cc1	65.8%

test system: Ramos; experiment: Potency index, ratio of ibrutinib IC50 to compound IC50 for antiproliferative activity against human Ramos cells; assay type: functional; conditions: not given

Compound	Ratio IC50
CN1CCN(c2ccc(Nc3nc(-c4cccc(NC(=O)c5ccc(Cl)cc5)c4)sc3C(N)=O)cc2)CC1	10
CN1CCN(c2ccc(Nc3nc(-c4cccc(NC(=O)c5ccccc5F)c4)sc3C(N)=O)cc2)CC1	10

test system: Ramos; experiment: Antiproliferative activity against human Ramos cells measured after 72 hrs by CCK-8 assay; assay type: functional, cell-based; conditions: not given; outline: as §1

Compound	IC50
CN1CCN(c2ccc(Nc3nc(-c4cccc(NC(=O)c5ccc(Cl)cc5)c4)sc3C(N)=O)cc2)CC1	1.36 µM
CN1CCN(c2ccc(Nc3nc(-c4cccc(NC(=O)c5ccc(C(C)(C)C)cc5)c4)sc3C(N)=O)cc2)CC1	8.6 µM
CCOC(=O)c1sc(-c2cccc(NC(=O)c3ccccc3F)c2)nc1Nc1ccc(N2CCN(C)CC2)cc1	2 µM
CN1CCN(c2ccc(Nc3nc(-c4cccc(NC(=O)c5cccc(F)c5)c4)sc3C(=O)O)cc2)CC1	14 µM
O=C(Nc1cccc(-c2nc(Nc3ccc(N4CCOCC4)cc3)c(C(=O)O)s2)c1)c1ccc(C(F)(F)F)cc1	29.5 µM
CN1CCN(c2ccc(Nc3nc(-c4cccc(NC(=O)c5ccccc5F)c4)sc3C(N)=O)cc2)CC1	1.36 µM
CC(C)(C)c1ccc(C(=O)Nc2cccc(-c3nc(Nc4ccc(C(=O)N5CCOCC5)cc4)c(C(N)=O)s3)c2)cc1	28.4 µM
CN1CCN(c2ccc(Nc3nc(-c4cccc(NC(=O)c5ccccc5F)c4)sc3C(=O)O)cc2)CC1	6.3 µM
CCOC(=O)c1sc(-c2cccc(NC(=O)c3cccc(F)c3)c2)nc1Nc1ccc(N2CCN(C)CC2)cc1	12.8 µM
CN1CCN(c2ccc(Nc3nc(-c4cccc(NC(=O)c5ccc(F)c(Cl)c5)c4)sc3C(=O)O)cc2)CC1	5.6 µM
CN1CCN(c2ccc(Nc3nc(-c4cccc(NC(=O)c5ccccc5)c4)sc3C(N)=O)cc2)CC1	1.76 µM
CN1CCN(c2ccc(Nc3nc(-c4cccc(NC(=O)c5ccc(Cl)cc5)c4)sc3C(=O)O)cc2)CC1	23.3 µM
CN1CCN(c2ccc(Nc3nc(-c4cccc(NC(=O)c5ccc(C(F)(F)F)cc5)c4)sc3C(N)=O)cc2)CC1	1.58 µM
CN(C)c1ccc(C(=O)Nc2cccc(-c3nc(Nc4ccc(N5CCOCC5)cc4)c(C(=O)O)s3)c2)cc1	24.5 µM
CNC(=O)c1sc(-c2cccc(NC(=O)c3ccc(C(C)(C)C)cc3)c2)nc1Nc1ccc(N2CCOCC2)cc1	34.1 µM

test system: Raji; experiment: Antiproliferative activity against human Raji cells at 40 uM measured after 72 hrs by CCK-8 assay relative to control; assay type: functional; conditions: Homo sapiens, Raji, 72 h; outline: as §1

Compound	inhibition at 40 µM
CN1CCN(c2ccc(Nc3nc(-c4cccc(NC(=O)c5ccc(Cl)cc5)c4)sc3C(N)=O)cc2)CC1	92.6%
CN1CCN(c2ccc(Nc3nc(-c4cccc(NC(=O)c5ccccc5)c4)sc3C(=O)O)cc2)CC1	11.9%
CN1CCN(c2ccc(Nc3nc(-c4cccc(NC(=O)c5ccc(C(C)(C)C)cc5)c4)sc3C(N)=O)cc2)CC1	12.1%
CCOC(=O)c1sc(-c2cccc(NC(=O)c3ccccc3F)c2)nc1Nc1ccc(N2CCN(C)CC2)cc1	89.8%
CN1CCN(c2ccc(Nc3nc(-c4cccc(NC(=O)c5cccc(F)c5)c4)sc3C(=O)O)cc2)CC1	76.3%
O=C(Nc1cccc(-c2nc(Nc3ccc(N4CCOCC4)cc3)c(C(=O)O)s2)c1)c1ccc(C(F)(F)F)cc1	18.8%
CN1CCN(c2ccc(Nc3nc(-c4cccc(NC(=O)c5ccccc5F)c4)sc3C(N)=O)cc2)CC1	97.3%
CCOC(=O)c1sc(-c2cccc(NC(=O)[C@H]3CC[C@H](C)CC3)c2)nc1Nc1ccc(N2CCN(C)CC2)cc1	26.1%
CC(C)(C)c1ccc(C(=O)Nc2cccc(-c3nc(Nc4ccc(C(=O)N5CCOCC5)cc4)c(C(N)=O)s3)c2)cc1	33.4%
CN1CCN(c2ccc(Nc3nc(-c4cccc(NC(=O)c5ccccc5F)c4)sc3C(=O)O)cc2)CC1	86.8%
NC(=O)c1sc(-c2cccc(NC(=O)c3ccc(F)cc3)c2)nc1Nc1ccc(N2CCOCC2)cc1	9.92%
CCOC(=O)c1sc(-c2cccc(NC(=O)c3cccc(F)c3)c2)nc1Nc1ccc(N2CCN(C)CC2)cc1	82.8%
CCOC(=O)c1sc(-c2cccc(NC(=O)c3ccc(C(F)(F)F)cc3)c2)nc1Nc1ccc(N2CCOCC2)cc1	5.44%
CN1CCN(c2ccc(Nc3nc(-c4cccc(NC(=O)c5ccc(F)c(Cl)c5)c4)sc3C(=O)O)cc2)CC1	87.9%
CCOC(=O)c1sc(-c2cccc(NC(=O)c3ccc(N(C)C)cc3)c2)nc1Nc1ccc(N2CCOCC2)cc1	7.96%
CN1CCN(c2ccc(Nc3nc(-c4cccc(NC(=O)c5ccccc5)c4)sc3C(N)=O)cc2)CC1	91.3%
CCOC(=O)c1sc(-c2cccc(NC(=O)c3ccc(C(C)(C)C)cc3)c2)nc1Nc1ccc(N2CCOCC2)cc1	6.21%
CCOC(=O)c1sc(-c2cccc(NC(=O)c3ccc(C(F)(F)F)cc3)c2)nc1Nc1ccc(C(=O)N2CCOCC2)cc1	6.06%
CN1CCN(c2ccc(Nc3nc(-c4cccc(NC(=O)c5ccc(Cl)cc5)c4)sc3C(=O)O)cc2)CC1	90.9%
CC(C)NC(=O)c1sc(-c2cccc(NC(=O)c3ccc(C(C)(C)C)cc3)c2)nc1Nc1ccc(N2CCOCC2)cc1	6.39%
CN1CCN(c2ccc(Nc3nc(-c4cccc(NC(=O)c5ccc(C(F)(F)F)cc5)c4)sc3C(N)=O)cc2)CC1	91.8%
CN(C)c1ccc(C(=O)Nc2cccc(-c3nc(Nc4ccc(N5CCOCC5)cc4)c(C(=O)O)s3)c2)cc1	24.4%
CNC(=O)c1sc(-c2cccc(NC(=O)c3ccc(C(C)(C)C)cc3)c2)nc1Nc1ccc(N2CCOCC2)cc1	94%

target: Tyrosine-protein kinase BTK (Homo sapiens, UniProt Q06187); experiment: Inhibition of human recombinant full length N-terminal His tagged BTK expressed in baculovirus infected Sf9 cells using poly (Glu,Tyr) 4:1 as substrate measured after 60 mins in presence of ATP by ADP-Glo kinase assay; conditions: not given
Sequence (Q06187 whole entry): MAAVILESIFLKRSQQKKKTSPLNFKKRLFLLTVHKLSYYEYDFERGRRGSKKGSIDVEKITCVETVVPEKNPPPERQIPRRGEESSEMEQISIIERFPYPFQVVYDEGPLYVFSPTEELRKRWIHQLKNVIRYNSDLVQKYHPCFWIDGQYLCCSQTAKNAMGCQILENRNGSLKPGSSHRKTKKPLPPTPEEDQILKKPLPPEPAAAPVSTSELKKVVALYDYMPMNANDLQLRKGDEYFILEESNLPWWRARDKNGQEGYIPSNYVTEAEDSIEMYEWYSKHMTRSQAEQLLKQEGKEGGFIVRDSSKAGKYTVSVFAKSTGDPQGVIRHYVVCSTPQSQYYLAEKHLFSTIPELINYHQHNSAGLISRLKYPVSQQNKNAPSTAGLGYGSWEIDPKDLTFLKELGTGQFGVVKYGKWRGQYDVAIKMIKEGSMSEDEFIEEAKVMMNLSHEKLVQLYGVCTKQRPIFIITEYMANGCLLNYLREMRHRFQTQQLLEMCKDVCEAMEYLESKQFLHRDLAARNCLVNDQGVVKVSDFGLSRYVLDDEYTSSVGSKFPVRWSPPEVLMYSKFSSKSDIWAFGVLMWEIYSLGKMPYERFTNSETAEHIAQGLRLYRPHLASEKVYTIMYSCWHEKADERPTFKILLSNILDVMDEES

Compound	IC50
CN1CCN(c2ccc(Nc3nc(-c4cccc(NC(=O)c5ccc(Cl)cc5)c4)sc3C(N)=O)cc2)CC1	0.614 µM
CN1CCN(c2ccc(Nc3nc(-c4cccc(NC(=O)c5ccc(C(C)(C)C)cc5)c4)sc3C(N)=O)cc2)CC1	5.25 µM
CCOC(=O)c1sc(-c2cccc(NC(=O)c3ccccc3F)c2)nc1Nc1ccc(N2CCN(C)CC2)cc1	2.1 µM
CN1CCN(c2ccc(Nc3nc(-c4cccc(NC(=O)c5cccc(F)c5)c4)sc3C(=O)O)cc2)CC1	27.8 µM
O=C(Nc1cccc(-c2nc(Nc3ccc(N4CCOCC4)cc3)c(C(=O)O)s2)c1)c1ccc(C(F)(F)F)cc1	38.1 µM
CN1CCN(c2ccc(Nc3nc(-c4cccc(NC(=O)c5ccccc5F)c4)sc3C(N)=O)cc2)CC1	2.67 µM
CC(C)(C)c1ccc(C(=O)Nc2cccc(-c3nc(Nc4ccc(C(=O)N5CCOCC5)cc4)c(C(N)=O)s3)c2)cc1	0.333 µM
CN1CCN(c2ccc(Nc3nc(-c4cccc(NC(=O)c5ccccc5F)c4)sc3C(=O)O)cc2)CC1	21.9 µM
NC(=O)c1sc(-c2cccc(NC(=O)c3ccc(F)cc3)c2)nc1Nc1ccc(N2CCOCC2)cc1	0.258 µM
CCOC(=O)c1sc(-c2cccc(NC(=O)c3cccc(F)c3)c2)nc1Nc1ccc(N2CCN(C)CC2)cc1	19.2 µM
CCOC(=O)c1sc(-c2cccc(NC(=O)c3ccc(C(F)(F)F)cc3)c2)nc1Nc1ccc(N2CCOCC2)cc1	2.42 µM
CCOC(=O)c1sc(-c2cccc(NC(=O)c3ccc(N(C)C)cc3)c2)nc1Nc1ccc(N2CCOCC2)cc1	4.2 µM
CN1CCN(c2ccc(Nc3nc(-c4cccc(NC(=O)c5ccccc5)c4)sc3C(N)=O)cc2)CC1	0.159 µM
CN1CCN(c2ccc(Nc3nc(-c4cccc(NC(=O)c5ccc(Cl)cc5)c4)sc3C(=O)O)cc2)CC1	0.134 µM
CC(C)NC(=O)c1sc(-c2cccc(NC(=O)c3ccc(C(C)(C)C)cc3)c2)nc1Nc1ccc(N2CCOCC2)cc1	62.8 µM
CN1CCN(c2ccc(Nc3nc(-c4cccc(NC(=O)c5ccc(C(F)(F)F)cc5)c4)sc3C(N)=O)cc2)CC1	0.206 µM
CN(C)c1ccc(C(=O)Nc2cccc(-c3nc(Nc4ccc(N5CCOCC5)cc4)c(C(=O)O)s3)c2)cc1	21 µM
CNC(=O)c1sc(-c2cccc(NC(=O)c3ccc(C(C)(C)C)cc3)c2)nc1Nc1ccc(N2CCOCC2)cc1	8.53 µM

test system: Raji; experiment: Antiproliferative activity against human Raji cells measured after 72 hrs by CCK-8 assay; assay type: functional, cell-based; conditions: not given; outline: as §1

Compound	IC50
CN1CCN(c2ccc(Nc3nc(-c4cccc(NC(=O)c5ccc(Cl)cc5)c4)sc3C(N)=O)cc2)CC1	5.7 µM
CCOC(=O)c1sc(-c2cccc(NC(=O)c3ccccc3F)c2)nc1Nc1ccc(N2CCN(C)CC2)cc1	9.27 µM
CN1CCN(c2ccc(Nc3nc(-c4cccc(NC(=O)c5cccc(F)c5)c4)sc3C(=O)O)cc2)CC1	35.1 µM
CN1CCN(c2ccc(Nc3nc(-c4cccc(NC(=O)c5ccccc5F)c4)sc3C(N)=O)cc2)CC1	3.27 µM
CN1CCN(c2ccc(Nc3nc(-c4cccc(NC(=O)c5ccccc5F)c4)sc3C(=O)O)cc2)CC1	13.9 µM
CCOC(=O)c1sc(-c2cccc(NC(=O)c3cccc(F)c3)c2)nc1Nc1ccc(N2CCN(C)CC2)cc1	21.2 µM
CN1CCN(c2ccc(Nc3nc(-c4cccc(NC(=O)c5ccc(F)c(Cl)c5)c4)sc3C(=O)O)cc2)CC1	8.74 µM
CN1CCN(c2ccc(Nc3nc(-c4cccc(NC(=O)c5ccccc5)c4)sc3C(N)=O)cc2)CC1	6.36 µM
CN1CCN(c2ccc(Nc3nc(-c4cccc(NC(=O)c5ccc(Cl)cc5)c4)sc3C(=O)O)cc2)CC1	7.02 µM
CN1CCN(c2ccc(Nc3nc(-c4cccc(NC(=O)c5ccc(C(F)(F)F)cc5)c4)sc3C(N)=O)cc2)CC1	3.21 µM
CNC(=O)c1sc(-c2cccc(NC(=O)c3ccc(C(C)(C)C)cc3)c2)nc1Nc1ccc(N2CCOCC2)cc1	8.96 µM
